Reference: ChEMBL document CHEMBL1122001, “Darmstoff analogues. 2. Ring and side-chain effects on smooth-muscle contraction” (1982)
Active and inactive are the calls of the source. The rule behind the calls is not given here.

Columns and labels:
Format in all cases: functional
Cavia porcellus [1] = organism: Cavia porcellus; assay: Potency for guinea pig ileum contraction relative to acetylcholine
Summary of the method: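 Ileal strip held in an oxygenated (95% O2/5% CO2) buffer bath under 1-g tension, with contraction magnitude recorded on a dynograph. An acetylcholine control response curve was run first, then a test compound curve after tissue recovery. The value is the ratio of the doses giving 50% of maximal response.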

Cavia porcellus [2] = organism: Cavia porcellus; assay: Concentration required for half-maximal contraction of guinea pig ileum
Cavia porcellus [3] = organism: Cavia porcellus; assay: Compound was tested for its ability to cause contraction of guinea pig ileum; Active
Cavia porcellus [4] = organism: Cavia porcellus; assay: Compound was tested for its ability to cause contraction of guinea pig ileum; Inactive

CCCCCCCC/C=C/CCCCCCCC1COC(COP(=O)([O-])O)CO1.[Na+] (stereo not drawn)
Potency (Cavia porcellus [1]): 0.05%
Concentration (Cavia porcellus [2]): 16 µM
Activity (Cavia porcellus [3]): Active

CCCCCCCCCCCCCCCC1OCC(COP(=O)(O)O)O1 (stereo not drawn)
Activity (Cavia porcellus [4]): inactive

CCCCCCCC/C=C/CCCCCCCC1CCC(COP(=O)(O)O)O1 (stereo not drawn)
Activity (Cavia porcellus [4]): inactive

CCCCCCCCCCCCCCCC1CCC(COP(=O)(O)O)O1 (stereo not drawn)
Activity (Cavia porcellus [4]): inactive

CCCCCCCCCCCCCCCC1COC(COP(=O)(O)O)CO1 (stereo not drawn)
Activity (Cavia porcellus [4]): inactive

CCCCCCCC/C=C/CCCCCCCC1OCC(COP(=O)([O-])O)O1.[Na+] (cis isomer)
Potency (Cavia porcellus [1]): 0.4%
Activity (Cavia porcellus [3]): Active

CCCCCCCC/C=C/CCCCCCCC1OC(COP(=O)(O)O)CS1 (cis isomer)
Activity (Cavia porcellus [4]): inactive

CCCCCCCCCCCCCCCC1CCC(COP(=O)(O)O)C1 (stereo not drawn)
Activity (Cavia porcellus [4]): inactive

CCCCCCCCCCCCCCCC1OC(COP(=O)(O)O)CS1 (stereo not drawn)
Activity (Cavia porcellus [4]): inactive

CCCCCCCC/C=C/CCCCCCCC1CCC(COP(=O)(O)O)C1 (cis isomer)
Activity (Cavia porcellus [4]): inactive
